Molecules are shown by their SMILES.

Test [1] has as its system MCF7. Description: Growth inhibition of human MCF7 cells after 3 days by MTT assay. The test is classed as functional. The following applies: MCF7, 72 h. The gist of the method: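 MCF-7 mammary adenocarcinoma cells were grown in DMEM (1.0 g/L D-glucose) with 10% heat-inactivated FBS, 2 mM L-alanyl-L-glutamine and penicillin-streptomycin at 37 °C under 5% CO2. Compounds were added 24 h after plating (0.01–100 µM final), with untreated controls. After 3 days, MTT was read at 570 nm; each value is the mean of 8 wells. GI50 was calculated per NCI, 100×(T−T0)/(C−T0)=50.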
For orientation: Formazan colour is commonly taken as a measure of viable cells.

Test [2] deals with LNCaP. Description: Growth inhibition of human LNCAP cells after 3 days by MTT assay. Type of test: functional. Conditions: 72 h. The gist of the method:
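LNCap prostate adenocarcinoma cells were grown in RPMI 1640 with 10% heat-inactivated FBS, 2 mM L-alanyl-L-glutamine and penicillin-streptomycin at 37 °C under 5% CO2. Cells were plated, then treated 24 h later at 0.01–100 µM final against untreated controls. MTT was read at 570 nm after 3 days, averaging 8 wells. GI50 was derived by the NCI formula 100×(T−T0)/(C−T0)=50.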

A word on the GI50: it is the concentration at which growth is held to half of that of the control. In test [1], `Cn1cccc1/C=C/c1n(C)cc[n+]1C` gave a concentration for 50% growth inhibition (GI50) of 100 µM.

Consider `Cn1cc[n+](C)c1/C=C/c1ccc(-c2cccs2)s1`, for which the figures for the GI50 in test [2] and in test [1] were 6.03 µM and 4.68 µM, respectively.

As for `Cn1cc[n+](C)c1/C=C/c1cc(-c2ccccc2)cs1`, the concentration for 50% growth inhibition (GI50) was 20 µM in test [2] and 1 µM in test [1].

Broadly, the LC50 is the concentration lethal to half of the exposed cells or organisms. Low readings indicate greater toxicity, high ones lower toxicity. In the case of `C[n+]1ccccc1/C=C/c1cc(-c2ccccc2)cs1`, in test [2], halving of growth (GI50) required 7.59 µM and the 50% lethal concentration (LC50) was 69.2 µM. For the same molecule, in test [1], growth was halved (GI50) at 0.525 µM and the LC50 was 77.6 µM.

In test [1], `Cn1cc[n+](C)c1/C=C/c1ccc(Br)s1` gave a GI50 of 14.5 µM. This counts as double-digit micromolar.

With `C[n+]1ccccc1/C=C/c1ccc(-c2ccccc2)s1`, the concentration for 50% growth inhibition (GI50) in test [2] was 33.9 µM; in test [1], 8.32 µM.

With `Cn1c(/C=C/c2cccc[n+]2C)cc2ccccc21`, it took 15.1 µM to inhibit growth in test [1] by half (GI50).

With `Cn1cc[n+](C)c1/C=C/c1ccc(-c2ccccc2)s1`, the 50% growth inhibitory concentration (GI50) in test [2] is 8.32 µM; in test [1] it was 1.45 µM.

These data come from ChEMBL document CHEMBL1165970, “Design, synthesis and biological evaluation of trans 2-(thiophen-2-yl)vinyl heteroaromatic iodides” (2010).
